Laboratory results reported in ChEMBL document CHEMBL1275319, “Synthesis and cytotoxicity evaluation of novel 1,4-disubstituted 1,2,3-triazoles via CuI catalysed 1,3-dipolar cycloaddition” (Eur J Med Chem, 2010).

What was measured:
[1] = Inhibition of tubulin polymerization at 3 uM
How it was run: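 Reaction started by GTP addition and run protected from light at 37 °C. Polymerization followed as fluorescence increase at 360/420 nm excitation/emission. Percent inhibition calculated relative to untreated control.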

[2] = test system: A549; test: Antiproliferative activity against human A549 cells after 48 hrs by MTT assay; format: functional, cell-based; settings: A549, 48 h
How it was run: (§1)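 MTT viability read-out; cells cultured in DMEM and exposed to compound for 48 h. IC50 taken as the concentration giving 50% inhibition of tumour cell proliferation.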

[3] = test system: HT-29; test: Antiproliferative activity against human HT-29 cells after 48 hrs by MTT assay; format: functional, cell-based; settings: HT-29, 48 h; how it was run: as §1
[4] = test system: HeLa; test: Antiproliferative activity against human HeLa cells after 48 hrs by MTT assay; format: functional, cell-based; how it was run: as §1
[5] = Inhibition of tubulin polymerization at 30 uM
How it was run: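 GTP addition starts the reaction, run protected from light at 37 °C. Polymerization followed as fluorescence increase at 360/420 nm excitation/emission; % inhibition calculated against untreated control.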

Row | SMILES | inhibition [1] [%] | IC50 [2] [µM] | IC50 [3] [µM] | IC50 [4] [µM] | inhibition [5] [%]
1 | COc1cc([C@@H]2c3cc4c(cc3[C@H](O)[C@H]3COC(=O)[C@H]23)OCO4)cc(OC)c1OC | 58.1 |  |  |  | 
2 | COc1ccc2cc(-c3cn(CC(=O)c4ccccc4)nn3)ccc2c1 |  | > 300 | > 300 | > 300 | 
3 | CCCCCc1ccc(-c2cn(CC(=O)c3ccccc3)nn2)cc1 |  | > 300 | > 300 | > 300 | 
4 | Cc1cc(C)c(-c2cn(CC(=O)c3ccccc3)nn2)cc1C |  | 91 | 190 | > 300 | 6.6
5 | CCC(C(=O)c1ccccc1)n1cc(-c2ccccc2)nn1 (configuration not stated) |  | 26 | 116 | 155 | 19.3
6 | COc1cc2c(c(OC)c1OC)-c1ccc(OC)c(=O)cc1[C@@H](NC(C)=O)CC2 [COLCHICINE] | 53.8 | < 1 | < 1 | < 1 | 
7 | CCCCCCc1cn(CC(=O)c2ccccc2)nn1 |  | > 300 | > 300 | > 300 | 
8 | O=C(Cn1cc(-c2ccccc2)nn1)c1ccc(Cl)cc1 |  | > 300 | > 300 | > 300 | 
9 | O=C(Cn1cc(-c2ccccc2)nn1)c1ccccc1 |  | > 300 | > 300 | > 300 | 
10 | O=C(Cn1cc(-c2ccccn2)nn1)c1ccccc1 |  | > 300 | > 300 | > 300 | 
11 | O=C(Cn1cc(-c2ccsc2)nn1)c1ccccc1 |  | 260 | > 300 | > 300 | 
12 | CC(C(=O)c1ccccc1)n1cc(-c2ccccc2)nn1 (configuration not stated) |  | > 300 | > 300 | > 300 | 
13 | COc1ccc(C(=O)Cn2cc(-c3ccccc3)nn2)cc1 |  | > 300 | 49 | > 300 | 14.1
14 | COc1ccc(-c2cn(CC(=O)c3ccccc3)nn2)cc1 |  | 187 | > 300 | > 300 | 
15 | O=C(Cn1cc(-c2ccccc2)nn1)c1ccc(Br)cc1 |  | > 300 | > 300 | > 300 | 
16 | Cc1ccc(C(=O)Cn2cc(-c3ccccc3)nn2)cc1 |  | > 300 | > 300 | > 300 | 
17 | O=C(Cn1cc(CO)nn1)c1ccccc1 |  | > 300 | > 300 | > 300 | 
18 | Cc1ccc(-c2cn(CC(=O)c3ccccc3)nn2)cc1 |  | 292 | 238 | > 300 | 2.8
